# Screening results from PubChem BioAssay.
# Only some compounds are listed: those with a hit (about 2.2% of all), similar ones and a draw of the others.
# PKD1 kinase inh – blocks activity of human protein kinase D1; Q15139; PKD1 kinase fluorescence polarization assay; inhibition, % (concentration not given with the values); 200,000 compounds, 0.056% hits; AID 797; in the data active = inhibition above about 50%
# PPC-1+TRAIL kill – kills PPC-1 cancer cells in the presence of TRAIL; cell killing (% activity), % at 4 µM or 5 µM; PPC-1 cells + TRAIL, ATPLite viability luminescence; AID 1443; 220,000 compounds, 0.41% hits;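 active = cell killing above 50% in the first pass at 4 µM, then a duplicate retest at 5 µM averaging 50% or more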;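 note: plate controls were cells with TRAIL plus DMSO for no effect and medium-only wells lacking cells for full effect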
# FLuc inhib CS – counter-screen for luciferase assay inhibitors: firefly luciferase inhibition; ATPLite firefly luciferase biochemical luminescence, 10 min; inhibition, % at 10 µM; 200,000 compounds, 1.5% hits; AID 1006;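 active = inhibition above about 50% when tested at 10 µM, limit read from the data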
# Target sequence (P08659 whole entry, looked up): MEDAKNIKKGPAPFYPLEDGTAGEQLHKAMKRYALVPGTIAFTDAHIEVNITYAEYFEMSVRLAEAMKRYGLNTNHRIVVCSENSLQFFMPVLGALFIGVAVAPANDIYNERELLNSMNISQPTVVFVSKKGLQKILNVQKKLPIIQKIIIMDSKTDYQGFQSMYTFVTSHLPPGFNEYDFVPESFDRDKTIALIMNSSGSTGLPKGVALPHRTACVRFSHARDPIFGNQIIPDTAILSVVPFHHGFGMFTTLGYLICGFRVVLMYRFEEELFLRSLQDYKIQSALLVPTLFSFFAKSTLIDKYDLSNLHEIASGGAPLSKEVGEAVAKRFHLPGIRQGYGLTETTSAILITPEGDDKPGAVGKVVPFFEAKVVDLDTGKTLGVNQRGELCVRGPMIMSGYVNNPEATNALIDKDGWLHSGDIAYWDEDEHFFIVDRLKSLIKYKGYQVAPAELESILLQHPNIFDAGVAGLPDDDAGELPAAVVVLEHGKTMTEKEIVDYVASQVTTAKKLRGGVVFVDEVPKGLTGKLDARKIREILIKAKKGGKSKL
# Wee1 stabilizer – human Wee1 degradation inhibition, primary screen; reporter increase, % at 5 µM; HeLa Luc-Wee1K328M stability, luciferase luminescence; 100% = proteasome inhibitor MG132 effect; 220,000 compounds, 1.2% hits; P30291;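 active = activation above the mean of all tested compounds plus 3 SD, set per screening run, cut at about 8.8% in these data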;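 note: cells exposed to compound for 20 h before luminescence read; 0% = DMSO alone and 100% = MG132 at 30 µM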
# FLuc act counter – firefly luciferase counter-screen for stimulation assays | P08659 | ATPlite luciferase biochemical, luminescence, 10 min; 0 = ATP-free wells, 1 = DMSO control | activation factor at 10 µM | 200,000 tested, under 10 active | AID 1027;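 active = luciferase activation factor, scaled between plate controls, of at least 2 with compound at 10 µM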
#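 Assay system: Luciferase/luciferin detection reagent, cell-free biochemical luciferase assay / Read-out: luciferase activation / Benchmarks: No-ATP low control, compound-free enzyme-plus-ATP high control / Medium: PBS buffer for ATP / Detection: luminescence measurement of luciferase light output / Schedule: 10 min at ambient temperature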
# TRAIL sens C8 – caspase-8 TRAIL sensitization; NB7+C8 cells + TRAIL, ATPlite viability luminescence; 360,000 compounds, 1% hits; inhibition (viability loss, TRAIL sensitization), % at 10 µM;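 active = compounds causing at least 50% loss of cell viability in the single-dose screen, relative to plate controls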
# Wee1 degr conf – confirmation of human Wee1 degradation inhibitors; shares compounds with Wee1 stabilizer; HeLa Luc-Wee1K328M degradation, luminescence; vehicle 0%, proteasome-blocked wells 100%; activation, % at 5 µM; 1,100 compounds, 4% hits; in the data active = activation above about 8.9%
# * hit, by the source's call; x = no result shown.
SMILES,PKD1 kinase inh,PPC-1+TRAIL kill,FLuc inhib CS,Wee1 stabilizer,FLuc act counter,TRAIL sens C8,Wee1 degr conf
CCOc1cc(S(=O)(=O)NCc2cccnc2)c(C)cc1C,7,7,-11,5,1.1,-4,x
CCCCOC(=O)CSc1nc2ccccc2o1,x,2,x,12*,x,-9,3
COc1ccccc1N(C(=O)c1snc(C(N)=O)c1N)C(C(=O)NC1CCCC1)c1ccc(N(C)C)cc1 (stereo not given),x,x,x,x,x,-2,x
CCOC(=O)C1=C(c2ccccc2)O/C(=C(/C#N)C(F)(F)F)S1,-6,20,-9,24*,1.1,x,87*
COc1ccc(OC)c(NC(=O)c2cc(OC(C)=O)cc(C(=O)Nc3cc(OC)ccc3OC)c2)c1,x,x,x,x,x,24,x
CCn1c(C)nc2cc(C(=O)N/N=C/c3ccc(N4CCOCC4)cc3)ccc21,-3,10,0,2,1,-6,x
CCN(CC)C(=O)c1sc2c(c1C)c(=O)n(-c1ccc(OC)cc1OC)c(=O)n2CC(=O)c1ccccc1,-5,19,-5,12*,1.1,-14,-1
NC(=O)COc1ccc2oc(-c3ccccc3)cc(=O)c2c1,-2,43,56*,14*,0.4,16,4
COc1ccc(/C=C/C(=O)c2ccccn2)cc1,-3,6,96*,12*,0,-1,-1
CC(=O)Oc1ccc(-c2cc3c(OC(C)=O)cc(OC(C)=O)cc3oc2=O)cc1,x,x,x,x,x,20,x
CCOc1ccccc1NC(=O)C(c1ccccc1)N1CCN(CC(=O)N2CCCC2)CC1 (stereo not given),x,x,x,x,x,10,x
N#Cc1c(-c2ccccc2)cc(-c2ccc(O)cc2)nc1N,x,x,x,x,x,1,x
O=C(Nc1cccc([N+](=O)[O-])c1)Nc1ccc2c(c1)OCCO2,-3,22,36,17*,0.6,31,4
O=C(CCCCn1c(=O)c2ccccc2n(Cc2ccccc2)c1=O)NC1CCN(Cc2ccccc2)CC1,-5,9,-2,11*,1,1,0
CCCCCCn1ccc(=N)cc1,1,14,-1,4,1,22,x
O=C(NN=C1CCCC1)c1cccs1,-4,18,-4,5,1,3,x
COC(=O)Cc1c(C(=O)OC)nnn1-c1ccc(OC(F)(F)F)cc1,-5,24,2,16*,1,7,5
COc1ccc(OC)c2[nH]c(=O)c(CCNC(=O)CC(C)C)cc12,-4,14,-2,11*,1,-4,0
CN(C)c1ccc(CNC(=O)C2(C)Cc3c(-c4ccc5c(c4)OCO5)ccnc3O2)cc1 (stereo not given),x,x,x,x,x,22,x
Cc1ccccc1OCc1csc(N)n1,-5,6,-2,16*,1,-11,-1
O=C(CNC(=O)c1ccncc1)N/N=C/c1ccc(O)cc1O,x,12,x,13*,x,1,2
COCCNC(=O)c1ccc2c3n(nc2c1)-c1ccc(Cl)cc1CO3,x,26,x,x,x,14,x
Cc1ccc(NC(=O)c2scc3c2CCCC3)cc1,0,7,75*,12*,0.2,9,-2
CC(C)(C)OC(=O)N1CCN(C(=O)c2ncn(Cc3ccccc3)c2C(=O)N2CCN(C(=O)OC(C)(C)C)CC2)CC1,x,x,x,x,x,-6,x
Nc1cccc(C2=Nc3cccc4cccc(c34)N2)c1,6,12,4,12*,1,6,1
SMILES,PKD1 kinase inh,PPC-1+TRAIL kill,FLuc inhib CS,Wee1 stabilizer,FLuc act counter,TRAIL sens C8,Wee1 degr conf
COc1ccccc1N(C)S(=O)(=O)c1ccc(Cl)c(C(=O)NC2=NCCS2)c1,1,15,-5,12*,1,12,2
CCN(CC)C(=O)CSCc1cnn(-c2ccccc2)c1-n1cccc1,2,-16,-3,16*,1,3,1
Cc1ccnc(NC(=O)CCCOc2cc(=O)n(C)c3ccccc23)c1,1,39,-4,14*,1,12,46*
Cc1nnc(SCC(=O)NCc2ccc(F)cc2)[nH]c1=O,0,13,-4,11*,1,-12,2
Cc1cc(NC(=O)COC(=O)C(Cc2ccccc2)NC(=O)c2ccco2)no1 (stereo not given),-9,-15,-5,21*,1,-2,-2
Cc1cc(C)n(CCN(C)Cc2nc(Cc3ccccc3F)no2)n1,-2,x,-2,11*,1,5,0
CCN1CCc2nc(NC(=O)C(c3ccccc3)c3ccccc3)sc2C1,-2,22,-7,11*,1.1,7,0
Cc1ccc(S(=O)(=O)Cc2ccc(C(=O)OCc3ccccc3)cc2)cc1,-1,-2,-4,1,1,1,x
CCOC(=O)c1ccc2ncc(C(=O)OCC)c(NCCN(C)C)c2c1,8,x,x,21*,x,20,1
CCc1ccccc1N(C(C)=O)c1nc(CN=C=S)cs1,-1,15,-4,5,1,3,x
CC1(C)Cc2nc3sc4c(SCC(=O)NCc5ccccc5)ncnc4c3cc2CO1,8,13,20,13*,0.8,20,0
COc1sc(SC)cc1/C=N/NC(=O)c1ccncc1,x,x,x,x,x,-5,x
COc1cc(/C=C/c2nc3ccccc3s2)cc(OC)c1O,-3,12,9,-2,0.9,-8,x
CCN1CCCC1CNC(=O)Cn1cc(C)c(=O)[nH]c1=O (stereo not given),x,x,x,x,x,-10,x
CC(=O)Nc1ccc(/C=N/Nc2nc3ccccc3s2)cc1,x,21,x,13*,x,22,10*
CNC(=O)COC(=O)COc1ccc2c(C)cc(=O)oc2c1,8,5,-1,-2,1,-3,x
O=C(COc1cccnc1[N+](=O)[O-])NCc1ccc(F)cc1,x,x,x,x,x,-4,x
O=C(C[n+]1ccc(C(=O)N/N=C/c2ccc(Cl)cc2Cl)cc1)c1ccccc1,3,-17,-1,13*,1,1,-6
COc1ccccc1CNc1nc(NCC2CC2)nc2ccsc12,x,x,x,x,x,30,x
O=C(/C=C/c1ccc(Cl)c(Cl)c1)N1CCc2ccccc21,-9,0,7,19*,0.9,29,5
O=C(Nc1ccc2sccc2c1)c1cccc(N2C(=O)CCC2=O)c1,-5,1,20,15*,0.8,-4,4
CC(C)(C)c1ccc(-c2noc(CCC(N)=O)n2)cc1,-3,9,43,6,0.6,24,x
O=C(NNC(=O)C12CC3CC(CC(C3)C1)C2)[C@@H]1C[C@H]1c1ccccc1,-2,11,2,20*,1,-4,1
CN(C)c1nc(N)nc(-c2nc3ccccc3s2)n1,-6,29,32,12*,0.7,25,1
CC(O)C(NS(=O)(=O)c1ccc(Cl)cc1)C(=O)OCC(=O)Nc1cccnc1Cl (stereo not given),-6,5,-6,20*,1.1,13,-1
COc1ccc(N(CC(=O)Nc2c(C)n(C)n(-c3ccccc3)c2=O)S(=O)(=O)c2ccc(F)cc2)cc1,4,-3,-2,13*,1,-4,0
